From ChEMBL document CHEMBL1148787, “Novel substituted (pyridin-3-yl)phenyloxazolidinones: antibacterial agents with reduced activity against monoamine oxidase A and increased solubility” (J Med Chem, 2007)
≈ marks a conversion by molar mass, not a printed value.

What was measured:
[1] = Half life in Wistar rat at 2 mg/kg, iv; type: ADME, organism-based; parameters: dose 2 mg/kg, route intravenous; details: in vivo
Procedure, shortened: (§1)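 Groups of three Wistar Han rats; bolus injection via cannulated jugular vein at 2 or 10 mg/kg. Serial 200 µL whole-blood samples at time intervals; plasma levels by LC-MS/MS; parameters by noncompartmental analysis.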

[2] = Clearance in Wistar rat at 2 mg/kg, iv; type: ADME, organism-based; parameters: dose 2 mg/kg, route intravenous; details: in vivo; procedure, shortened: as §1
[3] = Volume of distribution in Wistar rat at 2 mg/kg, iv; type: ADME, organism-based; parameters: dose 2 mg/kg, route intravenous; details: in vivo, read-out: Vdss; procedure, shortened: as §1
Staphylococcus aureus = assay: Antibacterial activity against methicillin-susceptible Staphylococcus aureus AP601055; type: functional
Procedure, shortened: (§2)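 CLSI broth microdilution, 64 to 0.06 µg/mL, 2% DMSO final. Media: S. aureus, Mueller Hinton broth; H. influenzae, MHB plus 0.5% yeast extract, 15 µg/mL hematin, 1.5 µg/mL NAD; S. pneumoniae, MHB plus 0.65% lysed horse blood. 35 °C, aerobic (S. aureus) or 5% CO2.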

Streptococcus pneumoniae [4] = assay: Antibacterial activity against penicillin-susceptible Streptococcus pneumoniae AP671401; type: functional; procedure, shortened: as §2
Streptococcus pneumoniae [5] = assay: Antibacterial activity against linezolid-resistant Streptococcus pneumoniae; type: functional
Procedure, shortened: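 Broth microdilution per CLSI guidelines. Compounds were dissolved in 100% DMSO and diluted to 2% DMSO (v/v), 64 to 0.06 µg/mL, in 2.2% (w/v) Mueller Hinton broth with 0.65% (v/v) lysed horse blood. Plates were incubated at 35 °C in 5% CO2 and read at 620 nm.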

Haemophilus influenzae = assay: Antibacterial activity against Haemophilus influenzae ATCC 51907; type: functional; procedure, shortened: as §2
[6] = Solubility by nephelometric analysis; type: physicochemical
Procedure, shortened: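 Nephelometry after diluting compounds into the MAO-A assay mixture (100 mM potassium phosphate, pH 7.4).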

[7] = target: T1, Amine oxidase [flavin-containing] A (Homo sapiens, UniProt P21397); assay: Inhibition of human liver MAOA expressed in yeast
T1 sequence (P21397 whole entry): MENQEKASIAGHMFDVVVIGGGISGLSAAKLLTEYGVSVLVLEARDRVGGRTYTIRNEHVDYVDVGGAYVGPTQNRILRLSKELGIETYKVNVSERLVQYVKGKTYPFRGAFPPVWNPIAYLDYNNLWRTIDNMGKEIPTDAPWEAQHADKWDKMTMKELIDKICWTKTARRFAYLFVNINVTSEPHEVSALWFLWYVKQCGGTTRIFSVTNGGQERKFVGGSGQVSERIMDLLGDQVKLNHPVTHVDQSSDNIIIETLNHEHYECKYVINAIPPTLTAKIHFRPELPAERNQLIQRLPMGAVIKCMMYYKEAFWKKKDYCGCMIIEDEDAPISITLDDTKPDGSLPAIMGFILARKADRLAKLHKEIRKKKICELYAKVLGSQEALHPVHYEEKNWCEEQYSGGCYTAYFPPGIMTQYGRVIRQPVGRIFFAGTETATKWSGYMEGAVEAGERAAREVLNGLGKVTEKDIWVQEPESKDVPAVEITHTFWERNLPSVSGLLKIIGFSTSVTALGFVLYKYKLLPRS

Rattus norvegicus = assay: AUC in Wistar rat at 2 mg/kg, iv; type: ADME, organism-based, Plasma; parameters: dose 2 mg/kg, route intravenous; details: in vivo; procedure, shortened: as §1
[8] = Oral bioavailability in Wistar rat at 10 mg/kg, po; type: ADME, organism-based; details: in vivo
Procedure, shortened: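 Wistar Han rats, groups of three; 10 mg/kg given by oral gavage, compared against iv dosing. Serial whole-blood sampling, plasma drug by LC-MS/MS, noncompartmental pharmacokinetic analysis.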

Homo sapiens = species on record: Homo sapiens; assay: Protein binding in human plasma; details: read-out: PPB (converted)
Cytochrome P450 1A2 = target: T2, Cytochrome P450 1A2 (Homo sapiens, UniProt P05177); assay: Inhibition of human recombinant CYP1A2; type: ADME
T2 sequence (P05177 whole entry): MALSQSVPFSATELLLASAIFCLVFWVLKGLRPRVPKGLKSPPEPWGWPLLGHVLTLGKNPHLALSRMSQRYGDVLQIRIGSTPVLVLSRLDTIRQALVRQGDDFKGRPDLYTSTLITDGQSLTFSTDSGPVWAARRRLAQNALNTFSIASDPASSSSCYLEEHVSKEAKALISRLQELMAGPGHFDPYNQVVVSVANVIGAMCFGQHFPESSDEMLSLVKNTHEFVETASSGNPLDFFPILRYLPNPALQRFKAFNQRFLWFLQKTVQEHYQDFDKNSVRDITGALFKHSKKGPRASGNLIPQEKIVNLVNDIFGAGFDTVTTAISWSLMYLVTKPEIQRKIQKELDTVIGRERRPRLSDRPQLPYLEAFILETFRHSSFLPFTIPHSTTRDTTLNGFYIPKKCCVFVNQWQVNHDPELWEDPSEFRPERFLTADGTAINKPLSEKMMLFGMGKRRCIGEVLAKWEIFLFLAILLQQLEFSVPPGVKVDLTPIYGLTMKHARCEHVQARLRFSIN
Procedure, shortened: (§3)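 Recombinant human P450s, compound at 0.2-20 µM; fluorogenic substrates: 3-cyano-7-ethoxycoumarin (1A2), 7-methoxy-4-trifluoromethylcoumarin (2C9, 2C19), 7-methoxy-4-(aminomethyl)coumarin (2D6). Fluorescence detection; IC50 determined.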

Cytochrome P450 2C9 = Cytochrome P450 2C9 (Homo sapiens, UniProt P11712); assay: Inhibition of human recombinant CYP2C9; type: ADME; procedure, shortened: as §3
Cytochrome P450 2C19 = Cytochrome P450 2C19 (Homo sapiens, UniProt P33261); assay: Inhibition of human recombinant CYP2C19; type: ADME; procedure, shortened: as §3
Cytochrome P450 2D6 = Cytochrome P450 2D6 (Homo sapiens, UniProt P10635); assay: Inhibition of human recombinant CYP2D6; type: ADME; procedure, shortened: as §3
Cytochrome P450 3A4 = Cytochrome P450 3A4 (Homo sapiens, UniProt P08684); assay: Inhibition of human recombinant CYP3A4; type: ADME
Mus musculus [9] = assay: AUC in Streptococcus pneumoniae 548 infected mouse lung infection model at 40 mg/kg/day, po; type: ADME, organism-based; parameters: route oral; details: in vivo
Procedure, shortened: (§4)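 CD-1 mice; oral gavage at 40 or 80 mg/kg. Groups of three sacrificed at timed intervals, whole blood taken by cardiac puncture; plasma treated with methanol containing internal standard and quantified by LC-MS/MS against standard curve.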

Mus musculus [10] = assay: AUC in Streptococcus pneumoniae 548 infected mouse lung infection model at 80 mg/kg/day, po; type: ADME, organism-based; parameters: route oral; details: in vivo; procedure, shortened: as §4
Streptococcus pneumoniae [11] = assay: Antibacterial activity against Streptococcus pneumoniae 548 infected mouse lung infection model assessed as reduction in bacterial count at 40 mg/kg/day, po relative to control; type: functional
Procedure, shortened: (§5)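 Groups of 10 CD-1 mice infected intratracheally, 1 × 10^5 cfu/lung. Oral gavage of compound or vehicle started 18 h post-infection. Lungs removed 24 h after treatment start, homogenized, serially diluted onto Tryptic Soy agar with 5% sheep blood; log CFU reduction versus vehicle group.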

Streptococcus pneumoniae [12] = assay: Antibacterial activity against Streptococcus pneumoniae 548 infected mouse lung infection model assessed as reduction in bacterial count at 80 mg/kg/day, po relative to control; type: functional; procedure, shortened: as §5
[13] = Half life in Wistar rat at 10 mg/kg, iv; type: ADME, organism-based; parameters: dose 10 mg/kg, route intravenous; details: in vivo; procedure, shortened: as §1
[14] = Clearance in Wistar rat at 10 mg/kg, iv; type: ADME, organism-based; parameters: dose 10 mg/kg, route intravenous; details: in vivo; procedure, shortened: as §1
[15] = Volume of distribution in Wistar rat at 10 mg/kg, iv; type: ADME, organism-based; parameters: dose 10 mg/kg, route intravenous; details: in vivo, read-out: Vdss; procedure, shortened: as §1
[16] = AUC in Wistar rat at 10 mg/kg, iv; type: ADME, organism-based; parameters: dose 10 mg/kg, route intravenous; details: plasma; procedure, shortened: as §1

Cytochrome P450 3A4, sequence (P08684 whole entry): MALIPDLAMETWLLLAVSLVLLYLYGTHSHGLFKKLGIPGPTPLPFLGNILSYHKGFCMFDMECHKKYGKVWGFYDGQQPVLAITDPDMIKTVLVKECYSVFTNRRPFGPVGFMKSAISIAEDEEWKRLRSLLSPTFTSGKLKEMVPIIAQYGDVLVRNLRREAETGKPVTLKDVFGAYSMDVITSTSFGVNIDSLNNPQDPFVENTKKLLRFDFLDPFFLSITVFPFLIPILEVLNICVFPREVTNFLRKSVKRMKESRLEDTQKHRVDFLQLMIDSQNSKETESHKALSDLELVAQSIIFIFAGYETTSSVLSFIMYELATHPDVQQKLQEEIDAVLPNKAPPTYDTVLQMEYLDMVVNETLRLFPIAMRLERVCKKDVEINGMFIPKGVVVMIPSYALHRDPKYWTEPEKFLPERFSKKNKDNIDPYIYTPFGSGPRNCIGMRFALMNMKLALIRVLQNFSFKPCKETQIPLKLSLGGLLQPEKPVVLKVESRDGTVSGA
Cytochrome P450 2C19, sequence (P33261 whole entry): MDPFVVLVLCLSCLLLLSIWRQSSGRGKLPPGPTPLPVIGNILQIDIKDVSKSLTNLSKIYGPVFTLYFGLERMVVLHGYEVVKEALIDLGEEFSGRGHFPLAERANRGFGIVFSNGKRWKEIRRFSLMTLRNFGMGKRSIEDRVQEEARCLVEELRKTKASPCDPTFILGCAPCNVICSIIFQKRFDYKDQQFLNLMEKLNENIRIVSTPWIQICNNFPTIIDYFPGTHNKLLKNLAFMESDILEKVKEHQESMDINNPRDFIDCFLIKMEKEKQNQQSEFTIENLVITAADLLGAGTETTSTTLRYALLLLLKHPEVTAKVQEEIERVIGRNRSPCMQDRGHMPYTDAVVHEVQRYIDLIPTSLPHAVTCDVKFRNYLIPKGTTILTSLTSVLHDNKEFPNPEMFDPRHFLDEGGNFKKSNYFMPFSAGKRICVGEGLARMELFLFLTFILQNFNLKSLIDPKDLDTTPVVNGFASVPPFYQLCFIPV
Cytochrome P450 2C9, sequence (P11712 whole entry): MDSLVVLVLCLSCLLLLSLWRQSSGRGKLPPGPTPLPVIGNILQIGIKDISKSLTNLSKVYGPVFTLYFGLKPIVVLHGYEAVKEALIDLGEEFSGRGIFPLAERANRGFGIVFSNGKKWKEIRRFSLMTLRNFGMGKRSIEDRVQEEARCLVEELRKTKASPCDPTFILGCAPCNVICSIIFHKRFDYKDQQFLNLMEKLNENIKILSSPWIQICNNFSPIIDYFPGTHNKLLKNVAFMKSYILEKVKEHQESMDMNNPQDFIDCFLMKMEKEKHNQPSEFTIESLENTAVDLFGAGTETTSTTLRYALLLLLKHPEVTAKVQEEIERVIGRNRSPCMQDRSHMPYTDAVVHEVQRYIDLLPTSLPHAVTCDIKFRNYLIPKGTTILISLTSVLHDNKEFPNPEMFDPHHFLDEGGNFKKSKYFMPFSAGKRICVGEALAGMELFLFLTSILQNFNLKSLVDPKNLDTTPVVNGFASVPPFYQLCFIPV
Cytochrome P450 2D6, sequence (P10635 whole entry): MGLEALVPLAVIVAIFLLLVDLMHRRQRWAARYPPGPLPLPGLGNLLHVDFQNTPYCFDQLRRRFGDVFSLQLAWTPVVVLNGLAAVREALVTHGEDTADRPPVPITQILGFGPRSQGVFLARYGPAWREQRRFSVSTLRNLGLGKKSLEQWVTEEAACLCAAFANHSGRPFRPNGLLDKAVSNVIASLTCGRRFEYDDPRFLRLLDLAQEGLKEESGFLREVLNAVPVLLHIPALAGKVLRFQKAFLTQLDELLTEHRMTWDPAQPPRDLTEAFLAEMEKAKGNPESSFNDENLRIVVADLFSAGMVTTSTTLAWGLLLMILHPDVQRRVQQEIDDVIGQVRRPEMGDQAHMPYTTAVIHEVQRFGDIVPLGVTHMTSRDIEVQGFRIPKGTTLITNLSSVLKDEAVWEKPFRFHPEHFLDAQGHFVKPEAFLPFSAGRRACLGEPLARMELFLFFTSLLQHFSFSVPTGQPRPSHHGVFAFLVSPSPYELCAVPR

| SMILES | half-life [1] [min] | clearance [2] [mL/min/kg] | Vd [3] [L/kg] | MIC (Staphylococcus aureus) [µg/mL] | MIC (Streptococcus pneumoniae [4]) [µg/mL] | MIC (Streptococcus pneumoniae [5]) [µg/mL] | MIC (Haemophilus influenzae) [µg/mL] | solubility kinetic [6] [µM] | Ki [7] [µM] | AUC (Rattus norvegicus) [ug/hr.ml] | bioavailability [8] [%] | fraction unbound (Homo sapiens) | IC50 (Cytochrome P450 1A2) [µM] | IC50 (Cytochrome P450 2C9) [µM] | IC50 (Cytochrome P450 2C19) [µM] | IC50 (Cytochrome P450 2D6) [µM] | IC50 (Cytochrome P450 3A4) [µM] | AUC (Mus musculus [9]) [µg·h/mL] | AUC (Mus musculus [10]) [µg·h/mL] | Log10 cfu (Streptococcus pneumoniae [12]) | also measured |
| --- | --- | --- | --- | --- | --- | --- | --- | --- | --- | --- | --- | --- | --- | --- | --- | --- | --- | --- | --- | --- | --- |
| Cc1cn(CC(=O)c2ccc(-c3ccc(N4C[C@H](Cn5ccnn5)OC4=O)cc3F)cn2)c(C)n1 | 60 | 13 | 0.9 | 0.25 (≈ 0.526 µM) | < 0.06 | 0.25 (≈ 0.526 µM) | 2 (≈ 4.21 µM) | 25 (≈ 11.9 µg/mL) | > 11 | 2.6 | 14 | 0.12 | – | – | – | – | – | – | – | – | – |
| CCc1nccn1CC(=O)c1ccc(-c2ccc(N3C[C@H](Cn4ccnn4)OC3=O)cc2F)cn1 | 36 | 23 | 0.9 | 0.5 (≈ 1.05 µM) | < 0.06 | 0.5 (≈ 1.05 µM) | 4 (≈ 8.41 µM) | 100 (≈ 47.5 µg/mL) | > 44 | 1.6 | – | – | – | – | – | – | – | – | – | – | – |
| Cc1cnc(C)n1CC(=O)c1ccc(-c2ccc(N3C[C@H](Cn4ccnn4)OC3=O)cc2F)cn1 | 108 | 10 | 1.4 | 0.25 (≈ 0.526 µM) | < 0.06 | 0.5 (≈ 1.05 µM) | 4 (≈ 8.41 µM) | 50 (≈ 23.8 µg/mL) | 19 | 3.3 | 73 | 0.1 | > 20 | > 20 | > 20 | > 20 | 10.7 | 17.4 | 31 | 2.57 | Log10 cfu (Streptococcus pneumoniae [11]): 1.94 |
| Cc1nccn1CC(=O)c1ccc(-c2ccc(N3C[C@H](Cn4ccnn4)OC3=O)cc2F)cn1 | – | – | – | 0.5 (≈ 1.08 µM) | 0.13 (≈ 0.282 µM) | 0.5 (≈ 1.08 µM) | 2 (≈ 4.33 µM) | 200 (≈ 92.3 µg/mL) | > 89 | – | 100 | 0.25 | > 20 | > 20 | > 20 | > 20 | > 20 | – | – | – | half-life [13]: 24 min; clearance [14]: 62 mL/min/kg; Vd [15]: 0.3 L/kg; AUC [16]: 1200 ng·h/mL |
| CC(=O)NC[C@H]1CN(c2ccc(N3CCOCC3)c(F)c2)C(=O)O1 [LINEZOLID] | – | – | – | – | – | – | – | – | – | – | – | – | – | – | – | – | – | 45.7 | 105 | 3.89 | – |
